Data reported in ChEMBL document CHEMBL4680120, “Novel anti-Alzheimer phenol-lipoyl hybrids: Synthesis, physico-chemical characterization, and biological evaluation” (Eur J Med Chem, 2020).
Activity calls are given as the source filed them. No cut-off for these calls is given here.

Tests used:
SH-SY5Y [1] = test: Neuroprotective activity against amyloid beta (1 to 42)-induced toxicity in human SH-SY5Y cells assessed as decrease in EGFR mRNA expression at IC50 measured after 48 hrs by SYBR green dye based RT-qPCR analysis; format: functional, cell-based
Method in brief: (§1)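 Differentiated SH-SY5Y cells in 6-well plates treated 48 h with Aβ1-42 (20 μM) with or without hybrid. mRNA of AD-related genes measured by RT-qPCR, normalized to β-actin. Expressed as fold change versus untreated cells. Triplicate experiments.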

SH-SY5Y [2] = test: Neuroprotective activity against amyloid beta (1 to 42)-induced toxicity in human SH-SY5Y cells assessed as increase in ADAM10 mRNA expression at IC50 measured after 48 hrs by SYBR green dye based RT-qPCR analysis; format: functional, cell-based; method in brief: as §1
SH-SY5Y [3] = test: Cytotoxicity against human SH-SY5Y cells assessed as reduction in cell viability at 1 to 250 mg/l measured after 48 hrs by MTT assay; format: cell-based; details: dose 1-250 mg/L
Method in brief: (§2)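 SH-SY5Y cells grown in DMEM/F12 with 10% FBS and differentiated with retinoic acid (10 μM), seeded at 1×10^4 per well and cultured 24 h. Cells were given hybrids at 1–250 mg/L with or without Aβ1-42 (20 μM) for 48 h. MTT (5 mg/mL) added for 4 h at 37°C, DMSO solubilization, read at 570/630 nm. LDH read at 450 nm. Five independent experiments.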

SH-SY5Y [4] = test: Neuroprotective activity against amyloid beta (1 to 42)-induced apoptosis in human SH-SY5Y cells assessed as decrease in DNA condensation at IC50 measured after 48 hrs by Hoechst 33258 staining based fluorescence microscopic assay; format: functional, cell-based
Method in brief: (§3)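 Differentiated SH-SY5Y cells, 4×10^4 per well, exposed 48 h to Aβ1-42 (20 μM) with or without hybrid. Fixed in 4% paraformaldehyde for 30 min, stained with Hoechst 33258 for 15 min. Nuclear chromatin condensation and DNA fragmentation scored by fluorescence microscopy at ×200.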

SH-SY5Y [5] = test: Neuroprotective activity against amyloid beta (1 to 42)-induced apoptosis in human SH-SY5Y cells assessed as decrease in DNA fragmentation at IC50 measured after 48 hrs by Hoechst 33258 staining based fluorescence microscopic assay; format: functional, cell-based; method in brief: as §3
SH-SY5Y [6] = test: Neuroprotective activity against amyloid beta (1 to 42)-induced toxicity in human SH-SY5Y cells assessed as decrease in TNFalpha mRNA expression at IC50 measured after 48 hrs by SYBR green dye based RT-qPCR analysis; format: functional, cell-based; method in brief: as §1
[7] = Stability in simulated gastric fluid at pH 1.2 assessed as relative difference measured after 60 mins in presence of pepsin by HPLC analysis; format: ADME; details: isolated protein, pH 1.2, 1 h
Method in brief: (§4)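 Incubation in simulated gastric fluid (pH 1.2, pepsin) or simulated intestinal fluid (pH 6.8, pancreatin). Aliquots deproteinized with ice-cold acetonitrile, centrifuged at 4°C and 12000 rpm for 10 min, filtered, analyzed by HPLC. RD% = (Ci − Cf)/Ci × 100. Stable if RD < 5%. Means of three experiments.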

[8] = Half life in human plasma by HPLC analysis; format: ADME, cell-free
Method in brief: (§5)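 Compound stock added to human plasma pre-warmed to 37°C and diluted with 0.02 M phosphate buffer (pH 7.4) to 80% plasma. 100 μL samples taken over time, quenched with 200 μL cold acetonitrile, centrifuged, and supernatant analyzed by HPLC. t½ and kobs are means of three experiments.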

SH-SY5Y [9] = test: Neuroprotective activity against amyloid beta (1 to 42)-induced toxicity in human SH-SY5Y cells assessed as increase in cell viability at 1 to 250 mg/l measured after 48 hrs by MTT assay; format: functional, cell-based; details: dose 1-250 mg/L; method in brief: as §2
SH-SY5Y [10] = test: Neuroprotective activity against amyloid beta (1 to 42)-induced toxicity in human SH-SY5Y cells assessed as decrease in BDNF mRNA expression at IC50 measured after 48 hrs by SYBR green dye based RT-qPCR analysis; format: functional, cell-based; method in brief: as §1
SH-SY5Y [11] = test: Neuroprotective activity against amyloid beta (1 to 42)-induced toxicity in human SH-SY5Y cells assessed as decrease in MAPT mRNA expression at IC50 measured after 48 hrs by SYBR green dye based RT-qPCR analysis; format: functional, cell-based; method in brief: as §1
SH-SY5Y [12] = test: Neuroprotective activity against amyloid beta (1 to 42)-induced toxicity in human SH-SY5Y cells assessed as decrease in APOE mRNA expression at IC50 measured after 48 hrs by SYBR green dye based RT-qPCR analysis; format: functional, cell-based; method in brief: as §1
SH-SY5Y [13] = test: Neuroprotective activity against amyloid beta (1 to 42)-induced apoptosis in human SH-SY5Y cells assessed as necrotic cells at IC50 measured after 48 hrs by Annexin-V/Propidium iodide staining based flow cytometry (reference value: 6.99%); format: functional
[14] = Stability in human plasma assessed as observed rate constant by HPLC analysis; format: ADME, cell-free; method in brief: as §5
[15] = Stability in simulated gastric fluid at pH 1.2 assessed as relative difference measured after 30 mins in presence of pepsin by HPLC analysis; format: ADME; details: isolated protein, pH 1.2, 0.5 h; method in brief: as §4
Erythrocyte [16] = test: Cytoprotective activity against H2O2-induced oxidative damage in human RBC assessed as restoration of antioxidant activity measured after 72 hrs by TAC assay; format: functional, cell-based
SH-SY5Y [17] = test: Neuroprotective activity against amyloid beta (1 to 42)-induced toxicity in human SH-SY5Y cells assessed as decrease in PSENEN mRNA expression at IC50 measured after 48 hrs by SYBR green dye based RT-qPCR analysis; format: functional, cell-based; method in brief: as §1
SH-SY5Y [18] = test: Neuroprotective activity against amyloid beta (1 to 42)-induced toxicity in human SH-SY5Y cells assessed as decrease in […] mRNA expression at IC50 measured after 48 hrs by SYBR green dye based RT-qPCR analysis; format: functional, cell-based; method in brief: as §1
Erythrocyte [19] = test: Cytoprotective activity against H2O2-induced oxidative damage in human RBC assessed as increase in cell viability measured after 72 hrs by MTT assay; format: functional, cell-based
SH-SY5Y [20] = test: Neuroprotective activity against amyloid beta (1 to 42)-induced apoptosis in human SH-SY5Y cells assessed as early apoptotic cells at IC50 measured after 48 hrs by Annexin-V/Propidium iodide staining based flow cytometry (reference value: 0.74%); format: functional
Erythrocyte [21] = test: Antioxidant activity in human RBC assessed as increase in total antioxidant capacity level up to 400 ug/ml measured after 72 hrs relative to control; format: functional; details: dose microg/ml <=400
SH-SY5Y [22] = test: Neuroprotective activity against amyloid beta (1 to 42)-induced toxicity in human SH-SY5Y cells assessed as decrease in BACE1 mRNA expression at IC50 measured after 48 hrs by SYBR green dye based RT-qPCR analysis; format: functional, cell-based; method in brief: as §1
[23] = Stability in simulated gastric fluid at pH 1.2 assessed as relative difference measured after 15 mins in presence of pepsin by HPLC analysis; format: ADME; details: isolated protein, pH 1.2, 0.25 h; method in brief: as §4
Erythrocyte [24] = test: Cytoprotective activity against H2O2-induced oxidative damage in human RBC assessed as increase in cell viability measured after 72 hrs by LDH release assay; format: functional, cell-based
Method in brief: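 Heparinized whole blood cultured with phytohemagglutinin. Cells were co-incubated with 50 or 100 μM hybrid and H2O2 (25 μM). Viability was read by MTT: lymphocytes at 2×10^5 per well, MTT 4 h at 37°C, formazan dissolved in DMSO, absorbance 570 nm. LDH release was measured on 100 μL medium with a commercial kit. Results are relative to untreated control.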

Row | Structure (SMILES) | Activity (SH-SY5Y [1]) | Activity (SH-SY5Y [2]) | Activity (SH-SY5Y [3]) | Activity (SH-SY5Y [4]) | Activity (SH-SY5Y [5]) | Activity (SH-SY5Y [6]) | fold change (FC) [7] [%] | half-life [8] [h] | Activity (SH-SY5Y [9]) | Activity (SH-SY5Y [10]) | Activity (SH-SY5Y [11]) | Activity (SH-SY5Y [12]) | Activity (SH-SY5Y [13]) [%] | K [14] [h⁻¹] | fold change (FC) [15] [%] | Activity (Erythrocyte [16]) | Activity (SH-SY5Y [17]) | Activity (SH-SY5Y [18]) | Activity (Erythrocyte [19]) | Activity (SH-SY5Y [20]) [%] | further results
1 | O=C(CCCCC1CCSS1)NCCCCCOC(=O)Cc1ccc(O)c(O)c1 (stereo not drawn) | Active | Active | Non-Toxic | Active | Active | Active | 100 | 0.03 | Active | Active | Active | Active | 1.04 | 20.56 | 79.35 | Dose-dependent effect | Active | Active | Dose-dependent effect | 1.86 | Activity (Erythrocyte [21]): 32.3%; Activity (SH-SY5Y [22]): Active; fold change (FC) [23]: 35.42%; Activity (Erythrocyte [24]): Dose-dependent effect
2 | COc1cc(/C=C/C(=O)NCCCNC(=O)CCCCC2CCSS2)ccc1O (stereo not drawn) | Active | Active | Non-Toxic | Active | Active | Active | 1.78 | 72.4 | Active | Active | Active | Active | 1.13 | 0.01 | 0.43 | Dose-dependent effect | Active | Active | Dose-dependent effect | 1.19 | Activity (Erythrocyte [21]): 6.7%; Activity (SH-SY5Y [22]): Active; fold change (FC) [23]: 0.36%; Activity (Erythrocyte [24]): Dose-dependent effect
